Hits are enriched below; roughly 4.1% of the tested compounds scored in any of these assays.
hERG rescue – hERG rescue from dofetilide block, primary screen, cell-based, CHO-hERG, FluxOR thallium flux, dofetilide IC70 | dofetilide IC70 present | Voltage-gated inwardly rectifying potassium channel KCNH2 (Homo sapiens), Q12809 | activation (rescue from dofetilide block), less the hit threshold, % at 10 µM | 310,000 tested, 0.51% active;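 active means activation above the mean of controls blocked by dofetilide plus 5 SD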;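 further: thallium influx through hERG after potassium depolarization seen as dye fluorescence rise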
KCNQ1 block – inhibitors of human KCNQ1 channel, primary screen, cell-based, thallium flux, high-throughput. CHO-K1 KCNQ1, FluxOR thallium flux fluorescence; active compounds read high. 310,000 tested, 1.3% active. B-score at 10 µM. Potassium voltage-gated channel subfamily KQT member 1 (Homo sapiens), P51787;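 active means compounds whose thallium flux B-score, printed positive for inhibition, exceeds three library SD while starting fluorescence stays within three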;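 further: channel opened by potassium depolarization with thallium stimulus after 20 min compound exposure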
KCNK3 inh – human KCNK3 channel inhibitors, primary screen, CHO cells, FluxOR thallium flux, B-score. Potassium channel subfamily K member 3 (Homo sapiens), O14649. FluxOR fluorescence; active compounds read low. B-score at 10 µM. 340,000 tested, 0.84% active. AID 602410, 2012;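 active means B-score under library mean minus 4 SD, starting fluorescence ratio at most library mean plus 5 SD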;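 further: more negative B-score means stronger inhibition of thallium flux through KCNK3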
Target sequence (O14649 whole entry, looked up): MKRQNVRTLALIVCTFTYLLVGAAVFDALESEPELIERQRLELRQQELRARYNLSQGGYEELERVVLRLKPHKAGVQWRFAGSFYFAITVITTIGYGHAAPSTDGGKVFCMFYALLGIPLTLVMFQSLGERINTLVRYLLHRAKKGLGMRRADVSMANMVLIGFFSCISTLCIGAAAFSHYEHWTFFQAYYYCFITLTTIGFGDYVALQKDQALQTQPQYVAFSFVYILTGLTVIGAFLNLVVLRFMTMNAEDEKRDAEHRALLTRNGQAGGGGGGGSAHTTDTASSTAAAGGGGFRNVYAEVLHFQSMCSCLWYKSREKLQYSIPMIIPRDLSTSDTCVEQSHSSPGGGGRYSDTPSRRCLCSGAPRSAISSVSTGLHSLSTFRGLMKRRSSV
Cl transport mod – KCC2 cotransporter modulators, thallium flux, primary screen, cell-based, HEK293 KCC2, FluoZin-2 fluorescence, MLSMR; AID 1456, 2008; B-score of Tl+ flux slope (higher = more flux/activation; lower = inhibition) at 10 µM; Solute carrier family 12 member 5 (Homo sapiens), Q9H2X9; 190,000 tested, 2.2% active; KCC2 cells, thallium flux FluoZin-2 fluorescence;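 active means thallium flux slope and its plate-corrected score both differing from the plate sample mean at a set confidence after two filtering rounds, in either direction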;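 further: slope of fluorescence scaled to starting intensity during 10 to 20 s after thallium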
KCNK9 block – KCNK9 potassium channel inhibitors, primary screen, HEK293 cells, thallium flux; Potassium channel subfamily K member 9 (Homo sapiens), Q9NPC2; AID 488922, 2010; B-score at 10 µM; 310,000 tested, 1.2% active; FluxOR thallium flux fluorescence; active compounds read low;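 active means ratio B-score over 3 SD below the library mean, with starting fluorescence within 5 SD of its mean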;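 further: negative B-score means less thallium flux so channel inhibition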
Target sequence (Q9NPC2 whole entry, looked up): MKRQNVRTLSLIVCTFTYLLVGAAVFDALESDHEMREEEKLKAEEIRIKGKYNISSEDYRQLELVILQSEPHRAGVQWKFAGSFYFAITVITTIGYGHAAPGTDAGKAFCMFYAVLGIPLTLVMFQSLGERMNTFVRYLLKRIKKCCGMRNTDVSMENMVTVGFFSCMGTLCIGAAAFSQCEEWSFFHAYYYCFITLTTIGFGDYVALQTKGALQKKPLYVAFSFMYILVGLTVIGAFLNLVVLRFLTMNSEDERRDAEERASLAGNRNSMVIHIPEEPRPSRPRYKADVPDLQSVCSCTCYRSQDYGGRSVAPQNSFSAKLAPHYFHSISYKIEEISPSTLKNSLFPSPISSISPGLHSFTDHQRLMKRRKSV
KCNQ1 act – potentiators or activators of KCNQ1 channel, primary screen, cell-based, thallium flux, high-throughput | CHO-K1 KCNQ1, thallium flux FluxOR fluorescence; active compounds read high | Potassium voltage-gated channel subfamily KQT member 1 (Homo sapiens), P51787 | AID 2648, 2010 | B-score at 10 µM | 310,000 tested, 0.35% active;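 active means fluorescence ratio B-score, a plate-corrected score, at least three library SD, with initial intensity B-score within 5 SD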
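Schedule – 37 °C overnight plating, 90-min dark dye load, 20-min compound pretreatment · System – stable KCNQ1 CHO-K1 line · Probe or stimulus – thallium- and potassium-containing depolarizing buffer · Measured by – kinetic FluxOR fluorescence, 10 s baseline plus 110 s post-stimulus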
KCC2 secondary – KCC2 modulators in sodium-free buffer, confirmation, cell-based, HEK293 KCC2, thallium flux, secondary assay. normalised thallium flux (F/F0 slope) at 10 µM. 3,700 tested, 15% active. AID 1713, 2009. FluoZin2 fluorescence; active compounds read high. shares compounds with Cl transport mod;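 active means thallium flux slope above the same plate's solvent-only control mean plus 3 SD; inconclusive means the two replicate wells disagree; inactive means no significant difference from solvent-only control wells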
KCC2 bumet counter – thallium flux persisting under bumetanide in KCC2 cells, confirmation, counter-screen for KCC2 modulator project, cell-based, HEK293 KCC2, FluoZin2, secondary assay 3. shares compounds with Cl transport mod. HEK293-KCC2 + bumetanide/ouabain; active compounds read high. normalized thallium flux at 10 µM. 3,700 tested, 49% active. AID 1714, 2009;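 active means thallium entry rate above the same plate's blocked-transporter control wells by more than 3 SD; inconclusive means the two repeat wells disagree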;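 further: raw slope of fluorescence over initial fluorescence between 10 and 20 s after thallium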
KCC2 secondary2 – KCC2 modulators without ouabain present, confirmation, cell-based, HEK293 KCC2, thallium flux, FluoZin2, secondary assay 2 | shares compounds with Cl transport mod | thallium flux FluoZin2 fluorescence; actives lie on both sides; F/F0 rise rate, 10–20 s post-thallium | normalized thallium flux at 10 µM | 3,700 tested, 23% active | AID 1715, 2009;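 active means thallium flux slope more than 3 SD above or below the plate's solvent-only control mean, mostly below; inconclusive means the two repeat wells disagreed; inactive means no significant shift from solvent-only controls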;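 further: raw slope with 0.1% DMSO as baseline and bumetanide as block control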
HEK293 Tl flux – thallium flux modulation in parental HEK cells, confirmation, counter-screen for KCC2 modulator project, cell-based, counterscreen 1. HEK293 parental cells, thallium flux FluoZin2, ouabain; baseline-ratio fluorescence slope, 10–20 s after thallium. thallium flux rate (normalised fluorescence) at 10 µM. 3,700 tested, 46% active. shares compounds with Cl transport mod;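 active means thallium flux rate significantly above the same plate's solvent-only control wells, beyond their mean plus 3 SD; inconclusive means the two replicate wells gave conflicting results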
KCC2 retest ouab – KCC2 inhibitors and activators, ouabain retest, confirmation, HEK-KCC2 cells | 3,700 tested, 48% active | shares compounds with Cl transport mod | HEK293-KCC2, thallium flux FluoZin2 fluorescence; bidirectional: low = inhibitor, high = activator | raw Tl+ flux slope (below DMSO = inhibition, above = activation) at 10 µM;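 active means thallium flux slope beyond 3 SD from same-plate DMSO control mean in most replicates, usually higher, sometimes lower; inconclusive means repeat tests gave conflicting results; inactive means no significant difference from controls in most replicates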;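 further: slope of initial-normalized fluorescence between seconds 10 and 20 after thallium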
HEK counter2 – native HEK Tl+ uptake effects, second counter-screen – HEK cells, counterscreen 2, counter-screen for KCC2 modulator project, confirmation; shares compounds with Cl transport mod; HEK293 parental, thallium flux FluoZin-2 fluorescence slope; thallium flux slope at 10 µM; 3,700 tested, 33% active; AID 1718, 2009;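 active means thallium flux slope above the same plate's solvent-control mean plus 3 SD in both duplicate wells; inconclusive means duplicate wells that disagreed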;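 further: run without ouabain in cells lacking the KCC2 cotransporter; slope of fluorescence scaled to its starting value between 10 and 20 s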
An asterisk follows results filed as active; i = inactive; ? = inconclusive; / = no result given.

SMILES | hERG rescue | KCNQ1 block | KCNK3 inh | Cl transport mod | KCNK9 block | KCNQ1 act | KCC2 secondary | KCC2 bumet counter | KCC2 secondary2 | HEK293 Tl flux | KCC2 retest ouab | HEK counter2
O=C(O)C(c1ccccc1)C1(O)CCCC1 (stereo not drawn) | -2 | i | i | 0.024 | i | i | / | / | / | / | / | /
COc1cccc(C2=NOC(C(=O)N3CCN(Cc4ccccc4)CC3)C2)c1OC (stereo not drawn) | -13 | i | i | -4* | i | i | 0.0065 | 0.0057 | 0.029 | 0.0062 | 0.016* | ?
Nc1ccc2c3c(cccc13)C(=O)N(c1ccccc1)C2=O | -42 | i | i | i | i | i | / | / | / | / | / | /
CCC(C)(C(=O)NC1CCCCC1)N(Cc1ccco1)C(=O)c1ccc2c(c1)OCO2 (stereo not drawn) | -12 | i | i | / | i | i | / | / | / | / | / | /
O=C(c1cc(-c2ccccc2Cl)nc2ccccc12)N1CCC1 | -17 | i | i | / | i | i | / | / | / | / | / | /
CCc1cc2c(SCC(=O)N(CC)c3c(N)n(Cc4ccccc4)c(=O)[nH]c3=O)ncnc2s1 | -22 | i | i | -0.57 | i | i | / | / | / | / | / | /
C/C(=N\N=C1/SC(CC(=O)O)C(=O)N1c1ccccc1)c1ccc(C)cc1 (stereo not drawn) | -4 | i | i | / | i | i | / | / | / | / | / | /
CC(/C=C/c1ccco1)=N\NC(=O)c1cccc(Cl)c1 | -14 | i | i | 14* | i | i | 0.005 | 0.039* | ? | 0.023* | 0.037* | 0.026*
CCCCC1(C2CCCC2)NC(=O)NC1=O (stereo not drawn) | / | / | i | / | / | / | / | / | / | / | / | /
C[C@H]1CN=C(Nc2ccccc2)N1CCC1CCCC1 | -8 | i | i | / | i | i | / | / | / | / | / | /
COc1cccc(C(=O)OCC(=O)NC(=O)NC2CCCC2)c1O | -5 | i | i | 11* | i | i | 0.01 | 0.017* | 0.035 | 0.02* | 0.027* | 0.014*
COc1cc(-c2nnc(CSc3nnc(Nc4ccc(C(C)C)cc4)s3)o2)cc(OC)c1OC | -15 | i | i | -4* | i | i | 0.0067 | 0.0049 | 0.025* | 0.0077 | 0.016* | 0.011
O=C(NC(=S)NC(c1ccccc1)c1ccncc1)c1ccccc1 (stereo not drawn) | -14 | i | i | -2.3 | i | i | / | / | / | / | / | /
CNC(=S)N(CCCO)Cc1cc2cc3c(cc2[nH]c1=O)OCO3 | -11 | i | i | / | i | i | / | / | / | / | / | /
Cn1c(=S)[nH]c2c(c1=O)C(C)(C)Cc1ccccc1-2 | 1 | i | i | 83* | i | i | 0.066* | 0.12* | 0.084* | 0.096* | 0.094* | 0.091*
CCC(CC)C(=O)Nc1cc(=O)n(C)c(=O)n1C | -8 | i | i | 4.1* | i | i | 0.0062 | 0.0049 | 0.028 | 0.0078 | 0.019 | 0.011
CCOC(=O)c1cccc(C(=O)Nc2nc3ccc(OC)cc3s2)n1 | 1 | i | i | 91* | i | 9* | 0.027* | 0.079* | ? | 0.041* | 0.041* | 0.039*
COc1cc(/C=C(\C#N)C(=O)NCCc2ccccc2)cc(OC)c1O | -9 | i | i | -6.2* | i | i | 0.0056 | 4e-05* | 0.02* | 0.0044* | 0.0091* | ?
Cc1ccc(NS(=O)(=O)c2ccc(Br)s2)nc1 | 2 | i | i | 0.057 | i | i | / | / | / | / | / | /
O=C(NCc1ccccc1)c1ccc(NC2=NC3CS(=O)(=O)CC3S2)cc1 (stereo not drawn) | -2 | i | i | / | i | i | / | / | / | / | / | /
COc1ccc(S(=O)(=O)c2c(O)c3ccc(C(=O)Nc4ccc(F)cc4)cc3[nH]c2=O)cc1 | -9 | i | i | / | i | i | / | / | / | / | / | /
C(=Cc1c[nH]c2ccccc12)c1ccc2ccccc2n1 | / | / | i | / | / | / | / | / | / | / | / | /
COc1ccccc1NC(=O)Nc1ccccc1C(=O)NCCCN1CCOCC1 | -2 | i | i | -0.5 | i | i | / | / | / | / | / | /
O=c1cc(-c2ccccc2Cl)oc2c([N+](=O)[O-])c(O)cc(O)c12 | -8 | 8* | i | -6.9* | i | i | 0.0062 | ? | 0.018* | 0.0057* | 0.011* | ?
COc1ccc([C@H]2/C=C\CN(S(=O)(=O)c3ccc(C)cc3)[C@@H](C)C(=O)N2Cc2ccc(F)cc2)cc1 | -13 | i | i | / | i | i | / | / | / | / | / | /
CC(C)Oc1ccccc1OCCCOc1cccc2cccnc12 | -20 | i | i | -3.8* | i | i | 0.0071 | 0.0049 | ? | 0.0064 | 0.017* | 0.01
O=C1CCCc2c1[nH]c1ccc(CN3CCCCC3)cc21 | -8 | i | i | -5.1* | i | i | 0.0052 | 0.0048 | 0.029 | 0.0077 | 0.018 | 0.01
Nn1c(Cc2cccc3ccccc23)nnc1SCC(=O)NC1CCS(=O)(=O)C1 (stereo not drawn) | -8 | i | i | 5.7* | i | i | 0.0092 | 0.0056 | 0.036 | 0.0083 | 0.019 | 0.012

Assay outcomes: PubChem BioAssay, several laboratories
